≈ marks a conversion by molar mass, not a printed value. Calls of active or inactive are those of the source. No cut-off for these calls is given here.
Tests used:
[1] = Cytotoxicity against human HepG2 cells assessed as reduction in cell viability after 2 days by Celltiter-Glo reagent based assay; conditions: read-out: LD50
Procedure, shortened: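 HepG2 cells in DMEM with 10% FBS, pyruvate, glutamine and nonessential amino acids. Seeded at 3000 cells/well and exposed 2 days to compound or vehicle (≤1% DMSO final). Reported as LD50.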

[2] = test system: Mycobacterium tuberculosis; assay: Bactericidal activity against wild-type non-replicating Mycobacterium tuberculosis H37Rv multi-stress model at 0.1 to 100 ug/ml incubated for 7 days measured at OD580 = 0.01 by charcoal agar resazurin assay; format: functional, organism-based
[3] = Stability in pH 7.4 phosphate buffer solution assessed as parent compound remaining at 5 to 50 ug/ml at 37 degC measured every 12 hrs up to 144 hrs by LC-MS analysis; format: physicochemical
Procedure, shortened: (§1)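 Compound at 50 μg/mL in cell-free PBS pH 7.4, or nonreplicating medium pH 5.0 (BSA, tyloxapol, lysine, pantothenate omitted) with or without 0.5 mM NaNO2. Poorly soluble compounds at 5 μg/mL in 50:50 acetonitrile mixtures, pH readjusted to 5.0.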

[4] = Stability in pH 5 non-replicating medium assessed as parent compound remaining at 5 to 50 ug/ml at 37 degC measured every 12 hrs up to 144 hrs by LC-MS analysis; format: physicochemical; conditions: buffer; procedure, shortened: as §1
[5] = Stability in pH 5 non-replicating medium containing 0.5 mM NaNO2 assessed as parent compound remaining at 5 to 50 ug/ml at 37 degC measured every 12 hrs up to 144 hrs by LC-MS analysis; format: physicochemical; conditions: buffer; procedure, shortened: as §1
[6] = test system: Mycobacterium tuberculosis; assay: Bactericidal activity against wild-type replicating Mycobacterium tuberculosis H37Rv assessed as reduction in CFU in presence of beta-lactamase inhibitor clavulanate; format: functional, organism-based
[7] = test system: Mycobacterium tuberculosis; assay: Bactericidal activity against wild-type non-replicating Mycobacterium tuberculosis H37Rv multi-stress model incubated for 7 days measured at OD580 = 0.01 by charcoal agar resazurin assay; format: functional, organism-based
Procedure, shortened: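 Nonreplicating wild-type H37Rv at OD580 0.1 or 0.01 treated 7 days with or without 0.5 mM NaNO2. 10 μL spotted onto 7H11-OADC-charcoal agar and incubated 7–10 days at 37 °C. Developed with Alamar blue:Tween80 1:1 for 1 h; fluorescence read at ex 530/em 590. Complete loss of fluorescence taken as ≥2–3 log10 CFU reduction.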

[8] = test system: Mycobacterium tuberculosis; assay: Bactericidal activity against wild-type non-replicating Mycobacterium tuberculosis H37Rv at 1 to 100 ug/ml incubated for 7 days measured at OD580 = 0.1 in presence of up to 0.5 mM NaNO2; format: functional, organism-based
Procedure, shortened: (§2)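 Wild-type H37Rv resuspended at OD580 0.1 in nonreplicating medium with NaNO2 at 0–1 mM, one plate per nitrite level. Exposed to compound for 7 days, then standard outgrowth assay to estimate survivors.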

[9] = test system: Mycobacterium tuberculosis; assay: Bactericidal activity against wild-type non-replicating Mycobacterium tuberculosis H37Rv at 1 to 100 ug/ml incubated for 7 days measured at OD580 = 0.1 in presence of 1 mM NaNO2; format: functional, organism-based; procedure, shortened: as §2

SMILES	CC50 at 48 h [1] [µg/mL]	further results
CC1=C(C(=O)O)N2C(=O)[C@@H](NC(=O)CCc3ccc(Br)cc3)[C@H]2SC1	> 100	
CC(=O)OCC1=C(C(=O)O)N2C(=O)[C@@H](NC(=O)Cc3cccs3)[C@H]2SC1 [CEPHALOTHIN]	> 100	
COC(=O)C1=C(C)CS[C@@H]2[C@H](NC(=O)[C@@H](c3ccccc3)N(C)C)C(=O)N12	> 100	
COC(=O)C1=C(C)CS[C@@H]2[C@H](NC(=O)COc3ccc(OC)cc3)C(=O)N12	> 100	
CCCc1noc(C2=C(C)CS[C@@H]3[C@H](NC(=O)Cc4ccccc4)C(=O)N23)n1	> 100	
CCCOC(=O)C1=C(C)CS[C@@H]2[C@H](NC(=O)CCc3ccc(OC)cc3)C(=O)N12	> 100	
CC1=CS[C@@H]2[C@H](NC(=O)COc3ccccc3)C(=O)N2[C@H]1CO	> 100	
CC1=C(c2nc(C)no2)N2C(=O)[C@@H](NC(=O)OCC(Cl)(Cl)Cl)[C@H]2SC1	> 100	Activity [2]: Active
CC1=C(c2nc(C)no2)N2C(=O)[C@@H](NC(=O)[C@H](N)c3ccccc3)[C@H]2SC1	> 100	
CCCCOc1ccc(CCC(=O)N[C@@H]2C(=O)N3C(c4nc(C)no4)=C(C)CS[C@H]23)cc1	74.4 (≈ 163 µM)	
CCOC(=O)C1=C(C)CS[C@@H]2[C@H](NC(=O)COc3ccc(Cl)cc3)C(=O)N12	41 (≈ 99.8 µM)	
CCCc1noc(C2=C(C)CS[C@@H]3[C@H](NC(=O)Cc4ccc(C)cc4)C(=O)N23)n1	> 100	
CCCCOC(=O)C1=C(C)CS[C@@H]2[C@H](NC(=O)CCc3ccccc3)C(=O)N12	> 100	Activity [2]: Active
CCCc1noc(C2=C(C)CS[C@@H]3[C@H](NC(=O)c4ccc(Cl)cc4)C(=O)N23)n1	> 100	Activity [2]: Active
CCCc1noc(C2=C(C)CS[C@@H]3[C@H](NC(=O)CCc4ccccc4Cl)C(=O)N23)n1	> 100	
CCCN[C@@H]1C(=O)N2C(C(=O)OCCC)=C(C)CS[C@H]12	> 100	Stability [3]: 100%; Stability [4]: 100%; Stability [5]: 40%; Activity [6]: inactive
CCCCOC(=O)C1C(C)=CS[C@@H]2[C@H](NC(=O)COc3ccccc3)C(=O)N12 (some centres not stated)	61.8 (≈ 153 µM)	
CC1=C(c2nc(C)no2)N2C(=O)[C@@H](NC(=O)OCC(C)(C)C)[C@H]2SC1	> 100	
CCCc1noc(C2=C(C)CS[C@@H]3[C@H](NC(=O)CCc4ccc(F)cc4)C(=O)N23)n1	> 100	
CCCc1noc(C2=C(C)CS[C@@H]3[C@H](NC(=O)Cc4ccc(OC)cc4)C(=O)N23)n1	72.4 (≈ 169 µM)	
CC1=C(C(=O)O)N2C(=O)[C@@H](NC(=O)c3ccc(Cl)cc3)[C@H]2SC1	> 100	
CCCCOC(=O)C1=C(C)CS[C@@H]2[C@H](NC(=O)COc3ccc(OC)cc3)C(=O)N12	> 100	

SMILES	CC50 at 48 h [1] [µg/mL]	further results
CC1=C(c2nc(C)no2)N2C(=O)[C@@H](NC(=O)OC(C)(C)C)[C@H]2SC1	> 100	
CCCCOC(=O)C1=C(C)CS[C@@H]2[C@H](NC(=O)CCc3ccc(Cl)cc3)C(=O)N12	> 100	
CC1=C(C(=O)O)N2C(=O)[C@@H](NC(=O)Cc3ccc(Cl)cc3)[C@H]2SC1	> 100	
CCCCOC(=O)C1=C(C)CS[C@@H]2[C@H](NC(=O)COc3ccc(Cl)cc3)C(=O)N12	> 100	
C#CCOC(=O)C1=C(C)CS[C@@H]2[C@H](NC(=O)COc3ccc(Cl)cc3)C(=O)N12	63.4 (≈ 151 µM)	
CCCc1noc(C2=C(C)CS[C@@H]3[C@H](NC(=O)CCc4ccc(Cl)cc4)C(=O)N23)n1	> 100	
CC1=C(c2nc(C)no2)N2C(=O)[C@@H](NC(=O)Cc3ccc(C)cc3)[C@H]2SC1	> 100	
C#CCOC(=O)C1=C(C)CS[C@@H]2[C@H](NC(=O)CCc3ccc(Cl)cc3)C(=O)N12	> 100	
COC(=O)C1=C(C)CS[C@@H]2[C@H](NC(=O)[C@H](N)c3ccccc3)C(=O)N12	> 100	
CCCc1noc(C2=C(C)CS[C@@H]3[C@H](NC(=O)COc4ccc(Cl)cc4)C(=O)N23)n1	64.3 (≈ 143 µM)	Activity [2]: Active
CCOC(=O)C1=C(C)CS[C@@H]2[C@H](NC(=O)CCc3ccccc3)C(=O)N12	> 100	
COc1ccc(CCC(=O)N[C@@H]2C(=O)N3C(c4nc(C)no4)=C(C)CS[C@H]23)cc1	> 100	
C#CCNC(=O)C1=C(C)CS[C@@H]2[C@H](NC(=O)COc3ccccc3)C(=O)N12	> 100	
CC1=C(C(=O)O)N2C(=O)[C@@H](NC(=O)[C@H](N)c3ccccc3)[C@H]2SC1 [CEPHALEXIN ANHYDROUS]		Activity [7]: inactive
CC1=C(c2nc(C)no2)N2C(=O)[C@@H](NC(=O)COc3ccc(Cl)cc3)[C@H]2SC1	19.5 (≈ 46.4 µM)	Activity [2]: Active
COC(=O)C1=C(C)CS[C@@H]2[C@H](NC(=O)CCc3ccccc3)C(=O)N12	> 100	
COC(=O)C1=C(C)CS[C@@H]2[C@H](NC(=O)COc3ccccc3)C(=O)N12	> 100	
CCCOC(=O)C1C(C)=CS[C@@H]2[C@H](NC(=O)CCc3ccc(OC)cc3)C(=O)N12 (some centres not stated)	> 100	
CCSC(=O)N[C@@H]1C(=O)N2C(c3nc(C)no3)=C(C)CS[C@H]12	> 100	
CCCOC(=O)C1=C(C)CS[C@@H]2[C@H](NC(=O)COc3ccc(Cl)cc3)C(=O)N12	49.2 (≈ 116 µM)	
COc1ccc(OCC(=O)N[C@@H]2C(=O)N3C(C(=O)OCc4ccccc4)=C(C)CS[C@H]23)cc1	> 100	
CCOC(=O)C1=C(C)CS[C@@H]2[C@H](NC(=O)COc3ccc(OC)cc3)C(=O)N12	> 100	

SMILES	CC50 at 48 h [1] [µg/mL]	further results
CCCOC(=O)C1=C(C)CS[C@@H]2[C@H](NC(=O)[C@H](N)c3ccccc3)C(=O)N12	> 100	
CCCCOc1ccc(CCC(=O)N[C@@H]2C(=O)N3C(c4nc(CCC)no4)=C(C)CS[C@H]23)cc1	> 100	
CCCOC(=O)C1=C(C)CS[C@@H]2[C@H](NC(=O)CCc3ccccc3)C(=O)N12	> 100	
CCCCOC(=O)C1=C(C)CS[C@@H]2[C@H](NC(=O)CCc3ccc(OC)cc3)C(=O)N12	> 100	
CCCc1noc(C2=C(C)CS[C@@H]3[C@H](NC(=O)Cc4ccc(Cl)cc4)C(=O)N23)n1	20.6 (≈ 47.6 µM)	
COc1ccc(CCC(=O)N[C@@H]2C(=O)N3C(C(=O)OCc4ccccc4)=C(C)CS[C@H]23)cc1	> 100	
COC(=O)C1=C(C)CS[C@@H]2[C@H](NC(=O)CCc3ccc(OC)cc3)C(=O)N12	> 100	
CCOC(=O)C1=C(C)CS[C@@H]2[C@H](NC(=O)COc3ccccc3)C(=O)N12	> 100	
CCCOC(=O)C1=C(C)CS[C@@H]2[C@H](NC(=O)COc3ccc(OC)cc3)C(=O)N12	> 100	
CCCc1noc(C2=C(C)CS[C@@H]3[C@H](NC(=O)CCc4ccc(OC)cc4)C(=O)N23)n1	> 100	Activity [2]: Active
C=CC1=C(C(=O)O)N2C(=O)[C@@H](NC(=O)/C(=N\O)c3csc(N)n3)[C@H]2SC1	> 100	
CC1=C(c2nc(C)no2)N2C(=O)[C@@H](NC(=O)Cc3ccccc3)[C@H]2SC1	> 100	
COc1ccc(CC(=O)N[C@@H]2C(=O)N3C(c4nc(C)no4)=C(C)CS[C@H]23)cc1	> 100	
CCOC(=O)C1=C(C)CS[C@@H]2[C@H](NC(=O)CCc3ccc(OC)cc3)C(=O)N12	> 100	Activity [2]: Active
CC1=C(c2nc(C)no2)N2C(=O)[C@@H](NC(=O)Cc3ccc(Cl)c(Cl)c3)[C@H]2SC1	18.9 (≈ 42.9 µM)	
CO[C@H]1/C=C/O[C@@]2(C)Oc3c(C)c(O)c4c(O)c(c(/C=N/N5CCN(C)CC5)c(O)c4c3C2=O)NC(=O)/C(C)=C\C=C\[C@H](C)[C@H](O)[C@@H](C)[C@@H](O)[C@@H](C)[C@H](OC(C)=O)[C@@H]1C		Activity [8]: inactive; Activity [9]: Active
CCCOC(=O)N[C@@H]1C(=O)N2C(C(=O)OCCC)=C(C)CS[C@H]12	> 100	Stability [3]: 80%; Stability [4]: 100%; Stability [5]: 100%; Activity [6]: inactive
CC1=C(C(=O)OCc2ccccc2)N2C(=O)[C@@H](NC(=O)COc3ccc(Cl)cc3)[C@H]2SC1	> 100	
COC(=O)C1=C(C)CS[C@@H]2[C@H](NC(=O)COc3ccc(Cl)cc3)C(=O)N12	> 100	
CCCc1noc(C2=C(C)CS[C@@H]3[C@H](NC(=O)CCc4ccc(C)cc4)C(=O)N23)n1	> 100	
C#CCOC(=O)C1=C(C)CS[C@@H]2[C@H](NC(=O)CCc3ccccc3)C(=O)N12	> 100	
CC1=C(c2nc(C)no2)N2C(=O)[C@@H](NC(=O)Cc3ccc(Cl)cc3)[C@H]2SC1	> 100	
